Nonsense suppression data for 54 variants are collected here from the RNAGym collection of RNA variant scans (doi:10.1101/gad.245936.114).

First the molecules themselves.
B1: tRNA (parent)
chain: CUCUCGGUAGCCAAGUUGGUUUAAGGCGCAAGACUUUAAUUUAUCACUACGAAAUCUUGAGAUCGGGCGUUCGACUCGCCCCCGGGAGAUUUUUUCCUCGAGCAA

Fewer inactive variants are shown than the library holds. Bounds are passed on as bounds.

The variants in this data set derive from B1. As to the kind of experiment: nonsense suppression (GFP-seq) (ratio to wild type); higher = more function; SUP4oc tRNA, yeast GFP reporter sort-seq. In outline: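 Raffinose/galactose medium with 80 mg/L adenine was used to grow yeast carrying genome-integrated tRNA variants (~3% random-mutation library), RFP, and a galactose-driven GFP ochre reporter. Cells went into GFP/RFP bins, which were Illumina-sequenced, and variants with ≥100 reads and ≥30 cells were scored. Nonsense suppression (GFPSEQ) is the per-bin median GFP/RFP weighted by estimated cell share and expressed relative to the unmutated parent tRNA.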
CUCUCGGUAGCCAAGUUGGUUUGAGGCGCAAGACUUUAAUUUAUCACUACGAAAUCUUGAGAUCGGGCGUUCCACUCGCCCCCGGGAGAUUUUUUCCUCGAGCAA: the nonsense suppression is no more than 0.026. In the case of CUCUCGGUAGCCAAGUUGGUUUGAGGCGCAAGACUUUAAUUUAUCACUACGAAAUCUUGAGAUCGGGCGUUCAACUCGCCCCCGGGAGAUUUUUUCCUCGAGCAA, the nonsense suppression worked out at 0.0291. With CUCUCGGUAGCCAAGUUGGUUUUAGGCGCAAGACUUUAAUUUAUCACUACGAAAUCUUGAGAUCGGGCGUUCGACUCGCGCCCGGGAGAUUUUUUCCUCGAGCAA, the nonsense suppression was no more than 0.026. As to CUCUCGGUAGCCAAGUUGGUUUCAGGCGCAAGACUUUAAUUUAUCACUACGAAAUCUUGAGAUCGGGCGUUCGACGCGCCCCCGGGAGAUUUUUUCCUCGAGCAA, the nonsense suppression was no more than 0.026. Turning to CUCUCGGUAGCCAAGUUGGUUUUAGGCGCAAUACUUUAAUUUAUCACUACGAAAUCUUGAGAGCGGGAGAUCGCCUCGCCCCCGGGAGAUUUUUUCCUCGAGCAA, the nonsense suppression was no more than 0.026.

In the case of CUCUCGGUAGCCAAGUUGGUUUUAGGCCCAAGACUUUAAUUUAUCACUACGAAAUCUUGAGAUCGGGCGUUCGACUCGCCCCCGGGAGAUUUUUUCCUCGAGCAA, the nonsense suppression was no more than 0.026. For the variant CUCUCGGUAGCCAAGUUGGUUUUAGGCGCAAGACUUUAAUUUAUCACUACGAAAUGUUGAGAUCGGGCGCUCGACUCGCCCCCGGGAGAUUUUUUCCUCGAGCAA, the nonsense suppression is no more than 0.026. With CUCUCGGUAGCCAAGUUGGUUUUAGGCGCAAGACUUUAAUUUAUCACUACGAAAUCUUGAGAUCCGGCGUUAGACUCGCCCCCGGGAGAUUUUUUCCUCGAGCAA, the nonsense suppression was no more than 0.026. As to CUCUCGGUAGCCAAGUUGGUUUGAGGCGCAAGACUUUAAUUUAUCACUACGAAAUCUUCAGAUGGGGCGUUCGACUUACCCCCGGGAGAUUUUUUCCUCGAGCAA, the nonsense suppression is no more than 0.026. For the variant CUCUCGGUAGCCAAGUUGGUUUGAGGCGUAAGACUUUAAUUUAUCACUACGAAAUCUUGAGAUCGGGCGUUCGACUCGCCCCCGGGAGAUUUUUUCCUCGAGCAA, the nonsense suppression was 0.142. With CUCUCGGUAGCCAAGUUGGUUUGAGGCGCAAGACUUUAAUUUAUCACUACGAAAUCUUGAGAUCGGGCGUUCGACUCGCCCCCGUGAGAUUUUUUCCUCGAGCAA, the nonsense suppression was 0.0779. For CUCUCGGUAGCCAAGUUGGUUUUAGGCGCAAGACUUUAAUUUAUCACUACGAAAUCUUGAGAUCGGGCGUUCGAAUCGCCCCCGGGAGAUUUUUUCCUCGAGCAA, the nonsense suppression was no more than 0.026. In the case of CUCUCGGUAGCCAAGUUGGUUUGAGGCGCAAGACUUUAAUUUAUCACUACGAAAUAUUGAGAUGGGGCGUUCGCCUCGCCCCCGGGAGAUUUUUUCCUCGAGCAA, the nonsense suppression was no more than 0.026. For CUCUCGGUAGCCAAGUUGGUUUUAGGCGCAAGACUUUAAUUUAUCACUACGAAAUCUUGAGAUCGGACGUUCGACUCGCCCCCGGGAGAUUUUUUCCUCGAGCAA the value was no more than 0.026. Take CUCUCGGUAGCCAAGUUGGUUUGAGGCGCUAGACUUUAAUUUAUCACUACGAAAUCUUGAGAUCGGGCGUUCGACUCGCCCCCGGGAGAUUUUUUCCUCGAGCAA: the nonsense suppression is 0.0397. With CUCUCGGUAGCCAAGUUGGUUUGCGGCGCAAGAUUUUAAUUUAUCACUACGAAAUCUUGAGAUCGGGCGUUAGACUCGCCCCCGGGAGUUUUUUUCCUCGAGCAA, the nonsense suppression was no more than 0.026. For CUCUCGGUAGCCAAGUUGGUUUGAGGCGCAAGAAUUUAAUUUAUCACUACGAAAUCUUGAGAUCGGGCGUUCGACUCGCCCCCGGGAGAUUUUUUCCUCGAGCAA the value was no more than 0.026; for CUCUCGGUAGCCAAGUUGGUUUGAGGCGCAAGACUUUAAUUUAUCACUACGAAAUCUUGAGAACGGGCGUUCGACUCGCCCCCGGGAGAUUUUUUCCUCGAGCAA, 0.0418; for CUCUCGGUAGCCAAGUUGGUUUGAGGCGCAAGACUUUAAUUUAUCACUACGAAAUCUUGAGAGCGGGCGUUCGACUCGCCCCCGGGAGAUUUUUUCCUCGAGCAA, no more than 0.026. As to CUCUCGGUAGCCAAGUUGGUUUGCGGCGCAAGACUUUAAUUUAUCACUACGAAAUCUUGAGAUCGGGCGUUCGACUCGCCCCCGGGAGAUUUUUUCCUCGAGCAA, the nonsense suppression amounted to 0.156. As to CUCUCGGUAGCCAAGUUGGUUUUAGGCGUAAGACUUUAAUUUAUCACUACGAAAUCUUGAGAUCGGGCGUUCGACUCGCCCCCGGGAGAUUUUUUCCUCGAGCAA, the nonsense suppression was found to be 0.112. For CUCUCGGUAGCCAAGUUGGUUUUAGGCGGAAGACUUUAAUUUAUCACUACGAAAUCUUGAGAUCGGGCGUUCGACUCGCCCCCGGGAGAUUUUUUCCUCGAGCAA, the nonsense suppression is no more than 0.026. Regarding CUCUCGGUAGCCAAGUUGGUUUGAGGCGCAAGACUUUAAUUUAUCACUACGAAAUCUUGAGAUCGGGCGCUCGACUCGCCCCCGGGAGAUUUUUUCCUCGAGCAA, the nonsense suppression was no more than 0.026. As to CUCUCGGUAGCCAAGUUGGUUUUAUGCGCAAGACUUUAAUUUAUCACUACGAAAUCUUGAGAUCGGGCCUUCGACUCGCCCCCGGGAGAUUUUUUCCUCGAGCAA, the nonsense suppression is no more than 0.026. In the case of CUCUCGGUAGCCAAGUUGGUUUGAGGCGCAAGACUUUAAUUUAUCACUACGAAUUCUUGAGAUCGGGCGUUCGACUCGCCCCCGGGAGAUUUUUUCCUCGAGCAA, the nonsense suppression was 0.0263. Turning to CUCUCGGUAGCCAAGUUGGUUUGAGGCGCAAGACUUUAAUUUAUCACUACGAAAUGUUGAGAUCAGGCGUGCGACUCGCCCCCGGGAGAUUUUUUCCUCGAGCAA, the nonsense suppression is no more than 0.026.

Turning to CUCUCGGUAGCCAAGUUGGUUUGAGGCGCAAGACUUUAAUUUAUCACUACGAAAUCUUGAGAUCGGGUGUUCGACUCGCCCCCGGGAGAUUUUUUCCUCGAGCAA, the nonsense suppression came to 0.182. As for CUCUCGGUAGCCAAGUUGGUUUGAGGCGCAAGCCUUUAAUUUAUCACUACGAAAUCUUGAGAUCGAGCGUUCGACUCGCCCCCGGGAGAUUUUUUCCUCGAGCAA, the nonsense suppression is no more than 0.026.

Take CUCUCGGUAGCCAAGUUGGUUUCAGGCGCAAGACUUUAAUUUAUCACUACGAAAUCCUGAGAUCGGGCGUUCGACUCGCCCCCGGGAGAUUUUUUCCUCGAGCAA: the nonsense suppression is no more than 0.026.

Regarding CUCUCGGUAGCCAAGUUGGUUUCAGGCGCAAGACGUUAAUUUAUCACUACGAAAUCUUGAGAUCGGGCGUUCGACUCGCCCCCGGGAGAUUUUUUCCUCGAGCAA, the nonsense suppression is no more than 0.026. As for CUCUCGGUAGCCAAGUUGGUUUGAGGCGCAAGACUUUAAUUUAUCACUACGAAAUCUUGAGAUCGGGCGUUCGACUCACCCCCGGGAGAUUUUUUCCUCGAGCAA, the nonsense suppression is 0.0355. In the case of CUCUCGGUAGCCAAGUUGGUUUGAGGCGCAAGACUUUAAUUUAUCACUACGAAAUCUUGAGAUCGGGCGUUCGACUCUCCCCCGGGAGAUUUUUUCCUCGAGCAA, the nonsense suppression worked out at 0.0956. Consider CUCUCGGUAGCCAAGUUGGUUUGAGGCGCAAGACUUUAAUUUAUCACUACGAAAUCUUGCGAUCGGGCGUUCGACUCGCCCCCGGGAGAUUUUUUCCUCGAGCAA, for which the nonsense suppression stood at 0.241. For CUCUCGGUAGCCAAGUUGGUUUGAGGCGCAAGACUUUAAUUUAUCACUACGAAAUCUUGGGAUCGGGCGUUCGACUCGCCCCCGGGAGAUUUUUUCCUCGAGCAA the value was 0.0474. CUCUCGGUAGCCAAGUUGGUUUCAGGCGCAAGACUUUAAUUUAUCACUACGAAAUCUUGAGAUCGGGCGUUCGACGCGCCCCCGGGAAAUUUUUUCCUCGAGCAA: the nonsense suppression was no more than 0.026.

With CUCUCGGUAGCCAAGUUGGUUUUAGGCGCAAGACUUUAAUUUAUCACUACGAAAUCUUGAGCUCGGGCGUUCGACUCGCCCCCGGGAGAUUUUUUCCUCGAGCAA, the nonsense suppression was no more than 0.026. In the case of CUCUCGGUAGCCAAGUUGGUUUGAGGCGCAAGACUUUAAUUUAUCACUACGAAAUCUUCAGAUCGGGCGUUCGACUCGCCCCCGGGAGAUUUUUUCCUCGAGCAA it was no more than 0.026; in that of CUCUCGGUAGCCAAGUUGGUUUUAGGCGCAACACUUUAAUUUAUCACUACGAAAUCCUGAGAUCGGGCGUUCGACUCGCCACCGGGAGAUUUUUUCCUCGAGCAA, no more than 0.026. In the case of CUCUCGGUAGCCAAGUUGGUUUGAGGCGCAAGACUUUAAUUUAUCACUACGAAAUCUUGAGAUCGGACGUUCGACUCGCACCCGGGAGAUUUUUUCCUCGAGCAA, the nonsense suppression is no more than 0.026. Take CUCUCGGUAGCCAAGUUGGUUUUAGGCGCAAGAUGUUAAUUUAUCACUACGAAAUCUUGAGAUCGGGCGUUCGACUCGCCCCCGGGAGAUUUUUUCCUCGAGCAA: the nonsense suppression is no more than 0.026. On to CUCUCGGUAGCCAAGUUGGUUUGAGGCGCAAGACUUUAAUUUAUCACUACGAAAUCUUGAGAUCGGUCGUUCGACUCGCCCCCGGGAGAUUUUUUCCUCGAGCAA, for which the nonsense suppression was no more than 0.026.

Turning to CUCUCGGUAGCCAAGUUGGUUUGAGGCGCAAGACUUUAAUUUAUCACUACGAAAGCUUGAGAUCGGGCGUUCGACUCGCCCCCGGGAGAUUUUUUCCUCGAGCAA, the nonsense suppression is no more than 0.026. Regarding CUCUCGGUAGCCAAGUUGGUUUGAGGCGCAAGACUUUAAUUUAUCACUACGAAACCUUGAGAUCGGGCGUUCGACUCGCCCCCGGGAGAUUUUUUCCUCGAGCAA, the nonsense suppression was 0.0273.

On to CUCUCGGUAGCCAAGUUGGUUUGAGGCGCAAGACUUUAAUUUAUCACUACGAAAUCUUGAGAUCGGGCCUUCGACUCGCCCCCGGGAGAUUUUUUCCUCGAGCAA, for which the nonsense suppression is no more than 0.026. For CUCUCGGUAGCCAAGUUGGUUUGAGGCGCAAGACUUUAAUUUAUCACUACGAAAUCUUGACAUCGGGCGUUCGACUCGCCCCCGGGAGAUUUUUUCCUCGAGCAA the value was 0.113.

On to CUCUCGGUAGCCAAGUUGGUUUUAGGCGCAGGGCUUUAAUUUAUCACUACGAAAUCUUGAGAUCGGCCGUUCGACUCGCCCCCGGGAGAUUUUUUCCUCGAGCAA, for which the nonsense suppression was no more than 0.026.

With CUCUCGGUAGCCAAGUUGGUUUUAGGCGCUAGACUUUAAUUUAUCACUACGAAAUCUUGAGAUCGGGCGUUCGACUCGCCCCCGGGAGAUUUUUUCCUCGAGCAA, the nonsense suppression was found to be 0.0282. In the case of CUCUCGGUAGCCAAGUUGGUUUGAGGCGCAAGACUUUAAUUUAUCACUACGAAAUAUUGAGAGCGGGCGUUCGACUCGCCCCCGGGAGAUUUUUUCCUCGAGCAA it was no more than 0.026. As to CUCUCGGUAGCCAAGUUGGUUUGAGGCGCAGGACUUUAAUUUAUCACUACGAAAUCUUGAGAUCGGGCGUUCGACUCGCCCCCGGGAGAUUUUUUCCUCGAGCAA, the nonsense suppression stood at 0.0446. Regarding CUCUCGGUAGCCAAGUUGGUUUUAGGCGCAAGACUUUAAUUUAUCACUACGAAAUCUUGGGAUCGGGCGUUCGACUCGCCCCCGGGAGAUUUUUUCCUCGAGCAA, the nonsense suppression is 0.0537. In the case of CUCUCGGUAGCCAAGUUGGUUUCAGGCGCAAGACUUUAAUUUAUCACUACGAAAUCUGGAGAUGGGGCGUUCGACUCGCCCCCGGGAGAUUUUUUCCUCGAGCAA it was no more than 0.026. Consider CUCUCGGUAGCCAAGUUGGUUUUAGGCGCAAGACUUUAAUUUAUCACUACGAAAUCUUGAGAUCAGGCGUUCGACUCGCCCCCGGGAGAUUUUUUCCUCGAGCAA, for which the nonsense suppression is no more than 0.026. For the variant CUCUCGGUAGCCAAGUUGGUUUGAGGCGCAAGACUUUAAUUUAUCACUACGAAAUCUUGAGAUCGGGCGUUCGACUCGCCCCCUGUAGAUUUUUUCCUCGAGCAA, the nonsense suppression is no more than 0.026. Regarding CUCUCGGUAGCCAAGUUGGUUUUAGGCGCAGGACUUUAAUUUAUCACUACGAAAUCUUGAGAUCGGGCGUUCGACUCGCCCCCGGGAGAUUUUUUCCUCGAGCAA, the nonsense suppression was no more than 0.026.
